# pKi: −log10 of the molar value.
# How the values were obtained:
# [1] = molecular target: T1, Alpha-2A adrenergic receptor (Homo sapiens, UniProt P08913); experiment: Compound is evaluated for binding affinity towards Alpha-2A adrenergic receptor using [3H]MK912
# T1 sequence (P08913 whole entry): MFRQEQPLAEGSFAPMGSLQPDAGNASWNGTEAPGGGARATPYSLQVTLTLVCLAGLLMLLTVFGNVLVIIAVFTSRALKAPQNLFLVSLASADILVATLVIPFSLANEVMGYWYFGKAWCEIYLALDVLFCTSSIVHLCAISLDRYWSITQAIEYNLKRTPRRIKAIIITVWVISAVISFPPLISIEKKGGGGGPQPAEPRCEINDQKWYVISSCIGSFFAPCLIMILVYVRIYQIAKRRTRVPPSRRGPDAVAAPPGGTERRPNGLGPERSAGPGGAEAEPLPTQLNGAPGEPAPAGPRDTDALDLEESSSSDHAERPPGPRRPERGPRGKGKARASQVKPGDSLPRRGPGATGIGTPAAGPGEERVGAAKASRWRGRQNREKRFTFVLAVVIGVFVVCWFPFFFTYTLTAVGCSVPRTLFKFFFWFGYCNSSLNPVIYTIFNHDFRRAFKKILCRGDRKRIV
# Histamine H1 receptor = Histamine H1 receptor (Cavia porcellus, UniProt P31389); experiment: Compound is evaluated for binding affinity towards Histamine H1 receptor using [3H]pyrilamine in guinea pig lung; format: tissue-based
# Outline: (§1)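 Contract radioligand competition binding. Sources: 5-HT1 and 5-HT1A in rat brain cortex; 5-HT2 and σ2 in rat brain; σ in guinea pig brain; D2, rhD2 and rhD3 in CHO cells with [³H]spiperone; H1 in guinea pig lung with [³H]pyrilamine. Inhibition constants reported; no constant given where inhibition at 10 µM was below 50%.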
# D(2) dopamine receptor [2] = molecular target: T2, D(2) dopamine receptor (Homo sapiens, UniProt P14416); experiment: Compound is evaluated for binding affinity towards recombinant human Dopamine receptor D2 using [3H]spiperone in CHO cells; format: cell-based
# Outline: as §1
# [3] = molecular target: Serotonin 2 (5-HT2) receptor (Rattus norvegicus, UniProt P30994+P08909+P14842); experiment: Compound is evaluated for binding affinity towards 5-hydroxytryptamine 2 receptor using [3H]ketanserin in rat brain; format: tissue-based
# Outline: as §1
# [4] = molecular target: Sodium channel alpha subunits; brain (Types I, II, III) (Rattus norvegicus, UniProt P04775+P04774+P08104); experiment: Displacement of [3H]batrachotoxin from rat brain sodium channel; format: tissue-based
# Outline: (§2)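 Radioligand competition binding was done by an outside contract lab (Pan Lab). Inhibition constants (Ki) were derived from displacement of the stated tritiated ligand. Each compound was tested at 10 µM. Where inhibition at that concentration stayed below 50%, no Ki was reported.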
# [5] = molecular target: T3, Alpha-1B adrenergic receptor (Rattus norvegicus, UniProt P15823); experiment: Displacement of [3H]prazosin from Alpha-1B adrenergic receptor of rat liver membrane
# T3 sequence (P15823 whole entry): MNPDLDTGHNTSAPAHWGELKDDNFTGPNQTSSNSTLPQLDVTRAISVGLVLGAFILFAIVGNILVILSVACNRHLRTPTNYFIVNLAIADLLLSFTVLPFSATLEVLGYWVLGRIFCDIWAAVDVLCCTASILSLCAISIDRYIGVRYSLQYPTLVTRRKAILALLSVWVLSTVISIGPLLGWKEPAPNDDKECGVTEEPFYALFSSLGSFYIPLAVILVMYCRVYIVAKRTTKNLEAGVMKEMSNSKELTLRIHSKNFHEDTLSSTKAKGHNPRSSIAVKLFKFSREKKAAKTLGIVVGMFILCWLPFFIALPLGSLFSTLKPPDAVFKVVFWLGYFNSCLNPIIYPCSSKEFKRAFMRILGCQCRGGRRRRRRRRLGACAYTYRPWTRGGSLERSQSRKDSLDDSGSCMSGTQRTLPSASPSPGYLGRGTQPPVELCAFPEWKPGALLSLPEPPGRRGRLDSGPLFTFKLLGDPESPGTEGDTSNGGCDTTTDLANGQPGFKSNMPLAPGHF
# Outline: (§3)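 Triplicate competition binding against 0.2-0.25 nM [³H]prazosin in Tris buffer pH 7.4, 30 min at room temperature. Competitor range 0.1-200 nM. Nonspecific binding defined with 10 µM phentolamine. Reaction stopped by GF/B filtration with two cold Tris washes. Membrane protein 300-400 µg per assay. Ki calculated from the data; mean ± SEM of 3-6 experiments.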
# D(3) dopamine receptor [6] = molecular target: T4, D(3) dopamine receptor (Homo sapiens, UniProt P35462); experiment: Compound is evaluated for binding affinity towards recombinant human Dopamine receptor D3 using [3H]spiperone in CHO cells at 10 uM; format: cell-based
# Outline: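 Single-concentration screen at 10 µM in contract radioligand binding assays. Records whether inhibition of specific radioligand binding stayed below 50%.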
# D(2) dopamine receptor [7] = molecular target: T2, D(2) dopamine receptor; experiment: Compound is evaluated for binding affinity towards Dopamine receptor D2 using [3H]spiperone in CHO cells at 10 uM; format: cell-based
# [8] = molecular target: T5, Alpha-1A adrenergic receptor (Rattus norvegicus, UniProt P43140); experiment: Displacement of [3H]prazosin from Alpha-1A adrenergic receptor of rat submaxillary gland membranes; format: cell membranes, Membrane
# T5 sequence (P43140 whole entry): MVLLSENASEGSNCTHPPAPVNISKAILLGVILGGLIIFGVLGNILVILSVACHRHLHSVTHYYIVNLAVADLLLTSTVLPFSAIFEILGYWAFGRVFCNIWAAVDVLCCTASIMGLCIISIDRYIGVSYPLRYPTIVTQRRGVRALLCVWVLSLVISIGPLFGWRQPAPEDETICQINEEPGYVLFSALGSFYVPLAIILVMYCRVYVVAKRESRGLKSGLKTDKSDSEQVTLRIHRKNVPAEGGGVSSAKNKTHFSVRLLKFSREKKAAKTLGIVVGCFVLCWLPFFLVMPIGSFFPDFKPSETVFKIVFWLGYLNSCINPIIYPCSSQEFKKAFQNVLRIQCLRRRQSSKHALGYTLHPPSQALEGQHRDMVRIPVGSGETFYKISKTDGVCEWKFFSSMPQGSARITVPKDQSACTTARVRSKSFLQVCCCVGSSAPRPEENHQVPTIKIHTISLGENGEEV
# Outline: as §3
# [9] = molecular target: T6, Alpha-2B adrenergic receptor (Homo sapiens, UniProt P18089); experiment: Compound is evaluated for binding affinity towards Alpha-2B adrenergic receptor using [3H]yohimbine
# T6 sequence (P18089 whole entry): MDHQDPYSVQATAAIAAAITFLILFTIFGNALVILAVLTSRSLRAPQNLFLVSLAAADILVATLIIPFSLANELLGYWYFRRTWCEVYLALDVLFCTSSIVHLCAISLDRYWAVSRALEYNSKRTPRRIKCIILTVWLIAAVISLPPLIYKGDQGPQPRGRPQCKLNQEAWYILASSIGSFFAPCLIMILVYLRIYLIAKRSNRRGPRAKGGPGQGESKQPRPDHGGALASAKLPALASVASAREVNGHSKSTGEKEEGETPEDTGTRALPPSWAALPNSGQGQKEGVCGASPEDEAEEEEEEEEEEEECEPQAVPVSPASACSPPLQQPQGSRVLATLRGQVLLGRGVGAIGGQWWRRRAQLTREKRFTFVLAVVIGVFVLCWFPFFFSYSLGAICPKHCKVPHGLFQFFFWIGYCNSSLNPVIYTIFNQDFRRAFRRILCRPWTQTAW
# [10] = Selectivity ratio for binding affinity towards alpha2 and alpha-1 adrenoceptors
# Outline: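 Ratio of α2 Ki ([³H]clonidine binding) to α1 Ki ([³H]prazosin binding), both measured in rat cortical membrane competition assays.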
# [11] = molecular target: T7, 5-hydroxytryptamine receptor 1A (Rattus norvegicus, UniProt P19327); experiment: Compound is evaluated for binding affinity towards 5-hydroxytryptamine 1A receptor using [3H]-8-OH- -DPAT in rat brain cortex; format: tissue-based
# T7 sequence (P19327 whole entry): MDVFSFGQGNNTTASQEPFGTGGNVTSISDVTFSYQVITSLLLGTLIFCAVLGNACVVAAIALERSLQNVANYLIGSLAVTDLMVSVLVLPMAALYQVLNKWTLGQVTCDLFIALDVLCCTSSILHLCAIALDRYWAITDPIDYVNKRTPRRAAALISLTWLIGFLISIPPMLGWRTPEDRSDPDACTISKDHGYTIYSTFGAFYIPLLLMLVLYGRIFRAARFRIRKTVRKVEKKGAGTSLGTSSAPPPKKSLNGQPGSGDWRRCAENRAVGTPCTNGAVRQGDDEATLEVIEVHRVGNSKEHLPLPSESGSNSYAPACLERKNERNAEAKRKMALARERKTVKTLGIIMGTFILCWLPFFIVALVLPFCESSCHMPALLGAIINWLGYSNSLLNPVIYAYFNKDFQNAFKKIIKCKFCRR
# Outline: as §1
# [12] = molecular target: Serotonin 1 (5-HT1) receptor (Rattus norvegicus, UniProt P28564+P30940+P19327+P28565); experiment: Compound is evaluated for binding affinity towards 5-hydroxytryptamine 1 receptor using [3H]5-HT in rat brain cortex; format: tissue-based
# Outline: as §1
# Sigma 2 receptor [13] = experiment: (§4) Binding affinity towards Sigma 2 receptor using [3H]ifenprodil in rat brain; format: tissue-based
# Outline: as §1
# D(2) dopamine receptor [14] = molecular target: T2, D(2) dopamine receptor; experiment: Compound is evaluated for binding affinity towards Dopamine receptor D2 using [3H]spiperone in CHO cells; format: cell-based
# Outline: as §1
# D(3) dopamine receptor [15] = molecular target: T4, D(3) dopamine receptor; experiment: Compound is evaluated for binding affinity towards recombinant human Dopamine receptor D3 using [3H]spiperone in CHO cells; format: cell-based
# Outline: as §1
# [16] = molecular target: Alpha-2B adrenergic receptor (Homo sapiens) (UniProt P18089); experiment: Compound is evaluated for binding affinity towards Alpha-2B adrenergic receptor using [3H]yohimbine at 10 uM
# [17] = molecular target: Alpha-2A adrenergic receptor (Homo sapiens) (UniProt P08913); experiment: Compound is evaluated for binding affinity towards Alpha-2A adrenergic receptor using [3H]MK912 at 10 uM
# Sigma 2 receptor [18] = experiment: as §4; format: tissue-based; conditions: concentration not given here
# Outline: as §2
# [19] = molecular target: Sodium channel alpha subunits; brain (Types I, II, III) (Rattus norvegicus) (UniProt P04775+P04774+P08104); experiment: Displacement of [3H]batrachotoxin from rat brain sodium channel at 10 uM; format: tissue-based
# Outline: as §2
# [20] = molecular target: Serotonin 1 (5-HT1) receptor (Rattus norvegicus) (UniProt P28564+P30940+P19327+P28565); experiment: Compound is evaluated for binding affinity towards 5-hydroxytryptamine 1 receptor using [3H]5-HT in rat brain cortex at 10 uM; format: tissue-based
# Outline: as §2
# T2 sequence (P14416 whole entry): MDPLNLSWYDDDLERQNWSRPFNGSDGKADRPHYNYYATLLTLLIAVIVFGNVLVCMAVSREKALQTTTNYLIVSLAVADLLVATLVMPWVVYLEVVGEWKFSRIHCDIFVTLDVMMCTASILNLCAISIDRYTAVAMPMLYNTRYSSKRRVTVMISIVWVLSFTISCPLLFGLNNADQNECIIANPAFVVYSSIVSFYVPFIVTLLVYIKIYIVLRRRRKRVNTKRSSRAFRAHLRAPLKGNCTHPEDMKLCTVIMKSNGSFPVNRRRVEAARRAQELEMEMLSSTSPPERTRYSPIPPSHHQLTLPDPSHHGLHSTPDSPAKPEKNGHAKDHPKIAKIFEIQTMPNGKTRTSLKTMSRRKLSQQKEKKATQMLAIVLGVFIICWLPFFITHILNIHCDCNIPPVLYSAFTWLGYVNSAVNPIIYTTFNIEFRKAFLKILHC
# Histamine H1 receptor, sequence (P31389 whole entry): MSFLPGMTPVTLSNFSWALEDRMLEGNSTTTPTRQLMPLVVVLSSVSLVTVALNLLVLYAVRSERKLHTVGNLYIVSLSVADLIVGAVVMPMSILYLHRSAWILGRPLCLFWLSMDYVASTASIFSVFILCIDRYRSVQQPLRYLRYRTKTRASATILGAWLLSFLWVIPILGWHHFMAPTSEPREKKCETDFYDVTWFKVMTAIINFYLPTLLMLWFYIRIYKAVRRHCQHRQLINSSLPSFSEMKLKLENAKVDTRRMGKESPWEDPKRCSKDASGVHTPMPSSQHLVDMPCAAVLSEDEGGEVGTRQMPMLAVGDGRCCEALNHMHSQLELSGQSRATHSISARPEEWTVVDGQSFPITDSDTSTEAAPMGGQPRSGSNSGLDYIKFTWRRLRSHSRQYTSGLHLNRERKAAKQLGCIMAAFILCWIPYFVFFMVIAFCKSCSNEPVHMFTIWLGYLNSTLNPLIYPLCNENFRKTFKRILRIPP
# T4 sequence (P35462 whole entry): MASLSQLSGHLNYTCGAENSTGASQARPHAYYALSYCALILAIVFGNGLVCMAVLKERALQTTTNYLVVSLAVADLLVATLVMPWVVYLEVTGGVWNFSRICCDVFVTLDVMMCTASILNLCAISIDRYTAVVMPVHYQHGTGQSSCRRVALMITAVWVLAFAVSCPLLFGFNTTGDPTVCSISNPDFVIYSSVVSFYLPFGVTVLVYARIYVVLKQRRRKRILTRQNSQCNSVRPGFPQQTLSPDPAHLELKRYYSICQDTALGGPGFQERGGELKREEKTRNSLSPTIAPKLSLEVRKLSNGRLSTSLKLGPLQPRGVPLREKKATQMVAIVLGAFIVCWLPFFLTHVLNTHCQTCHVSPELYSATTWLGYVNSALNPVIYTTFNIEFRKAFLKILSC
SMILES,pKi (Histamine H1 receptor),pKi (D(2) dopamine receptor [2]),Ki [3],pKi [5],pKi [8],Ratio [10],pKi [11],further results
COc1ccccc1N1CCN(CCn2c(=O)[nH]c3ccccc3c2=O)CC1,6.16,6.88,180 nM,8.96,9.30,6400,7.80,pKi [1]: 5.74; Ki [4]: 3680 nM; pKi (D(3) dopamine receptor [6]): 7.14; pKi (D(2) dopamine receptor [7]): 7.49; pKi [9]: 7.25; Ki [12]: 1510 nM; pKi (Sigma 2 receptor [13]): 5.60
COc1ccccc1N1CCN(CC2CN=C3c4ccccc4NC(=O)N32)CC1 (stereo not drawn),5.63,6.62,377 nM,9.17,9.59,2820,6.81,pKi (D(2) dopamine receptor [14]): 6.80; pKi (D(3) dopamine receptor [15]): 6.01; inhibition [16]: < 50%; inhibition [17]: < 50%; inhibition (Sigma 2 receptor [18]): < 50%; inhibition [19]: < 50%; inhibition [20]: < 50%
